Reference: ChEMBL document CHEMBL2203147 (ACS Med Chem Lett, 2011)
Active and inactive are the calls of the source. No cut-off for these calls is given here.

Experiments:
[1] = target: D(3) dopamine receptor (Homo sapiens) (UniProt P35462); assay: Agonist activity at human dopamine D3 receptor expressed in CHOp cells assessed as […] quinpirole-induced mitogenesis after 24 hrs relative to quinpirole; assay type: functional, cell-based
Procedure, shortened: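 Mitogenesis functional assay on cloned human D3 receptor expressed in CHO cells. Quinpirole serves as the standard D3 agonist control. Readouts are EC50 and maximal stimulation, expressed as a percentage of the quinpirole maximum.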

Rattus norvegicus [2] = assay: Induction of yawning in Sprague-Dawley rat at 10 mg/kg, sc pre-treated with 32 mg/kg D3 receptor antagonist SB-277011A measured 30 mins post dose; assay type: functional, organism-based
Procedure, shortened: (§1)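 The selective antagonist (D3: SB-277011A; D2: L-741,626) was given before the subcutaneous agonist dose. Yawning was then scored in rats.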

Rattus norvegicus [3] = assay: Induction of yawning in Sprague-Dawley rat at 0.01 mg/kg, sc after 60 mins; assay type: functional, organism-based; set-up: dose 0.01 mg/kg
[4] = Aqueous solubility of the compound; assay type: physicochemical
Rattus norvegicus [5] = assay: Induction of yawning in Sprague-Dawley rat at 1 mg/kg, sc pre-treated with 1 mg/kg D2 receptor antagonist L-741,626 measured 30 mins post dose; assay type: functional, organism-based; procedure, shortened: as §1
Rattus norvegicus [6] = assay: Induction of hypothermia in Sprague-Dawley rat at 10 mg/kg, sc pre-treated with 1 mg/kg D2 receptor antagonist L-741,626 measured 30 mins post dose
Rattus norvegicus [7] = assay: Induction of hypothermia in Sprague-Dawley rat at 3.2 mg/kg, sc after 60 mins; assay type: functional, organism-based; set-up: dose 3.2 mg/kg
Procedure, shortened: (§2)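 Readout is the change in core body temperature in rats after subcutaneous agonist dosing. Statistical significance was assessed at P < 0.05, 0.005 and 0.001.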

Rattus norvegicus [8] = assay: Induction of yawning in Sprague-Dawley rat at 10 mg/kg, sc pre-treated with 1 mg/kg D2 receptor antagonist L-741,626 measured 30 mins post dose; assay type: functional, organism-based; procedure, shortened: as §1
Rattus norvegicus [9] = assay: Induction of yawning in sc dosed Sprague-Dawley rat after 60 mins; assay type: functional, organism-based
Rattus norvegicus [10] = assay: Induction of hypothermia in Sprague-Dawley rat at 10 mg/kg, sc after 60 mins; assay type: functional, organism-based; set-up: dose 10 mg/kg; procedure, shortened: as §2
Rattus norvegicus [11] = organism: Rattus norvegicus; settings: Sprague-Dawley, 10 mg/kg
Rattus norvegicus [12] = assay: Induction of yawning in Sprague-Dawley rat at 1 mg/kg, sc after 60 mins; assay type: functional, organism-based; set-up: dose 1 mg/kg
Rattus norvegicus [13] = assay: Induction of yawning in Sprague-Dawley rat at 0.01 to 10 mg/kg, sc after 60 mins; assay type: functional, organism-based
Rattus norvegicus [14] = assay: Induction of yawning in Sprague-Dawley rat at 1 mg/kg, sc pre-treated with 32 mg/kg D3 receptor antagonist SB-277011A measured 30 mins post dose; assay type: functional, organism-based; procedure, shortened: as §1
[15] = target: D(1A) dopamine receptor (Homo sapiens) (UniProt P21728); assay: Displacement of [3H]SCH-23390 from human cloned dopamine D1 receptor expressed in LhD1 cells at 10000 nM after 60 mins by scintillation counter; assay type: cell-based
Chain of D(1A) dopamine receptor (Homo sapiens) (P21728 whole entry): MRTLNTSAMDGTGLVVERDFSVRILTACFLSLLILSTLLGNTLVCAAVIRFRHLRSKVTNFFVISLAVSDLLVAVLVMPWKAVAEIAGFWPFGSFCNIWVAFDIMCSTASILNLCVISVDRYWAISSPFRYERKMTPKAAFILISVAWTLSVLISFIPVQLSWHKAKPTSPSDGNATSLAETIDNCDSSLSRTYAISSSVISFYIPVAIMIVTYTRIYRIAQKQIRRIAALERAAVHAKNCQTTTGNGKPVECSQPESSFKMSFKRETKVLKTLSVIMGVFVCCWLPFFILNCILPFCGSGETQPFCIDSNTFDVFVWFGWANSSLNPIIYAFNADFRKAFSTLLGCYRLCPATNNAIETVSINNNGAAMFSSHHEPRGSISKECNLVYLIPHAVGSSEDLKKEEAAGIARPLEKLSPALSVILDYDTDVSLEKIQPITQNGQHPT

Rattus norvegicus [16] = organism: Rattus norvegicus; assay: Selectivity ratio of Ki for Sprague-Dawley rat dopamine D2-like receptor to Ki for Sprague-Dawley rat dopamine D3 receptor
D(2) dopamine receptor = D(2) dopamine receptor (Rattus norvegicus, UniProt P61169); assay: Displacement of [3H]Spiperone from Sprague-Dawley rat dopamine D2-like receptor after 90 mins
Chain of D(2) dopamine receptor (P61169 whole entry): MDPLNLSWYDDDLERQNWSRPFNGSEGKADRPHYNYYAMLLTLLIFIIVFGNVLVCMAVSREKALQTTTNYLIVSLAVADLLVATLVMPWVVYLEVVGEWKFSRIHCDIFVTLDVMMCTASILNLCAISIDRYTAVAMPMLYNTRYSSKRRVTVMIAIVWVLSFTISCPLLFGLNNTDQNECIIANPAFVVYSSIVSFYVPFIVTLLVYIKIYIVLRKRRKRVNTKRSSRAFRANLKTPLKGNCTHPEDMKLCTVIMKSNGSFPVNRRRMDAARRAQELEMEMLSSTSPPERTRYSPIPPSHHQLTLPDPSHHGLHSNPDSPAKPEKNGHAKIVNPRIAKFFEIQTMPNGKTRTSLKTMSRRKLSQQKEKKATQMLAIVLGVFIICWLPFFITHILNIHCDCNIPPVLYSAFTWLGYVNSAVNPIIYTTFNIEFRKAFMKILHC

D(3) dopamine receptor = D(3) dopamine receptor (Rattus norvegicus, UniProt P19020); assay: Displacement of [3H]R(+)-7-OH-DPAT from Sprague-Dawley rat dopamine D3 receptor after 90 mins
Chain of D(3) dopamine receptor (P19020 whole entry): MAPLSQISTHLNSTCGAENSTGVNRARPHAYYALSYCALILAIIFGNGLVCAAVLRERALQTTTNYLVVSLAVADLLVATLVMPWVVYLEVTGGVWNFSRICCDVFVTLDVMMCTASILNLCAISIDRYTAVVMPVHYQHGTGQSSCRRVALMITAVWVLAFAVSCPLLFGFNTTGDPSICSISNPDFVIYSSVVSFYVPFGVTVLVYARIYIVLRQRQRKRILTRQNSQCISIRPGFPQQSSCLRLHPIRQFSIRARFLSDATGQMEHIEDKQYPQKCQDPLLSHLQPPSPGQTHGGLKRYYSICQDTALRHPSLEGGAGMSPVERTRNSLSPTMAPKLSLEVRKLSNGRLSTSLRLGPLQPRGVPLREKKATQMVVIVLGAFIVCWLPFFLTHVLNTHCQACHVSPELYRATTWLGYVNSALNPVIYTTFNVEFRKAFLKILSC

[17] = Displacement of [3H]SCH 23390 from Sprague-Dawley rat dopamine D1-like receptor after 90 mins
Rattus norvegicus [18] = organism: Rattus norvegicus; assay: Selectivity ratio of Ki for Sprague-Dawley rat dopamine D1-like receptor to Ki for Sprague-Dawley rat dopamine D3 receptor
Rattus norvegicus [19] = organism: Rattus norvegicus; settings: Sprague-Dawley, 0.32 mg/kg
Rattus norvegicus [20] = organism: Rattus norvegicus; settings: Sprague-Dawley, 10 mg/kg; remark: listed apart in the source
Rattus norvegicus [21] = assay: Induction of yawning in Sprague-Dawley rat at 0.1 to 10 mg/kg, sc after 60 mins; assay type: functional, organism-based

Chain of D(3) dopamine receptor (Homo sapiens) (P35462 whole entry): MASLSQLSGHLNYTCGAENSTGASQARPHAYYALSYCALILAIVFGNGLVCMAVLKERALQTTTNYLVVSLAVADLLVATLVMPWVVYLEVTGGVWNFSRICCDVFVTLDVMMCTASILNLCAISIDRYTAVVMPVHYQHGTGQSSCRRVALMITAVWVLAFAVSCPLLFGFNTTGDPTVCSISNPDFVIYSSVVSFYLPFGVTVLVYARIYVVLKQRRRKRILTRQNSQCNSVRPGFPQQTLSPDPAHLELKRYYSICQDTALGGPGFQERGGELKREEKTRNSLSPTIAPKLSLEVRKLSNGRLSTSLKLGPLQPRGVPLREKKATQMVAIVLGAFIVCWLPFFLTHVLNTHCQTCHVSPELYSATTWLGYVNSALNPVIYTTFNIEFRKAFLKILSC

What does the source list for `CCCN(CC[C@]1(O)C[C@H](NC(=O)c2ccc3ccccc3c2)C1)[C@H]1CCc2nc(N)sc2C1.Cl`?
Emax [1]: 103%; Activity (Rattus norvegicus [2]): inactive; Activity (Rattus norvegicus [3]): Active; solubility [4]: > 100 mg/mL; Activity (Rattus norvegicus [5]): Active; Activity (Rattus norvegicus [6]): Active; Activity (Rattus norvegicus [7]): inactive; Activity (Rattus norvegicus [8]): Active; Activity (Rattus norvegicus [9]): Dose-dependent effect; Activity (Rattus norvegicus [10]): Active; deltaT (Rattus norvegicus [11]): 0.75 °C; Activity (Rattus norvegicus [12]): Active; Activity (Rattus norvegicus [13]): Active; Activity (Rattus norvegicus [14]): inactive; Activity [15]: inactive

With `CCCN(CC[C@H]1CC[C@H](NC(=O)/C=C/c2ccccc2)CC1)[C@H]1CCc2nc(N)sc2C1` as the compound, how does the solubility [4] read?
Its solubility is over 50 mg/mL.

Which Ratio Ki (Rattus norvegicus [16]) does the source give for `CCCN(CC[C@]1(O)CC[C@H](NC(=O)c2ccc3ccccc3c2)CC1)[C@H]1CCc2nc(N)sc2C1` here?
Its Ratio Ki is 3820.

What about the Ki (D(2) dopamine receptor) of the same compound?
Its Ki is 3.55 µM.

And the Ki (D(3) dopamine receptor)?
The Ki was 0.00093 µM.

And the Ki [17]?
Its Ki is 14.1 µM.

And the Ratio Ki (Rattus norvegicus [18])?
The Ratio Ki was 15100.

For `CCCN(CC[C@H]1C[C@H](NC(=O)c2ccc3ccccc3c2)C1)[C@H]1CCc2nc(N)sc2C1`, which Ratio Ki (Rattus norvegicus [16]) is on record?
Its Ratio Ki is 1420.

What about the Ki (D(2) dopamine receptor) of the same compound?
Its Ki is 0.584 µM.

And the Ki (D(3) dopamine receptor)?
Its Ki is 0.00041 µM.

What about the Ki [17] of the same compound?
The Ki was 6.12 µM.

And the Ratio Ki (Rattus norvegicus [18])?
The Ratio Ki was 14800.

For `CCCN(CC[C@H]1C[C@@H](NC(=O)c2ccc3ccccc3c2)C1)[C@H]1CCc2nc(N)sc2C1`, which Ratio Ki (Rattus norvegicus [16]) is on record?
Its Ratio Ki is 1630.

And the Ki (D(2) dopamine receptor)?
Its Ki is 0.564 µM.

And the Ki (D(3) dopamine receptor)?
Its Ki is 0.00035 µM.

And the Ki [17]?
The Ki was 3.06 µM.

And the Ratio Ki (Rattus norvegicus [18])?
The Ratio Ki was 8820.

What does the source list for `CCCN[C@H]1CCc2nc(N)sc2C1` [PRAMIPEXOLE]?
Ki (D(3) dopamine receptor): 0.00045 µM; Ki [17]: > 10 µM; deltaT (Rattus norvegicus [19]): 0.75 °C; Activity (Rattus norvegicus [9]): Dose-dependent effect; Activity (Rattus norvegicus [10]): Active; inhibition (Rattus norvegicus [20]): Active

Which results are given for `CCCN(CC[C@]1(O)C[C@@H](NC(=O)c2ccc3ccccc3c2)C1)[C@H]1CCc2nc(N)sc2C1.Cl`?
Activity (Rattus norvegicus [21]): Active; solubility [4]: > 100 mg/mL; Activity (Rattus norvegicus [9]): Dose-dependent effect; Activity (Rattus norvegicus [12]): Active

Which solubility [4] does the source give for `CCCN(CC[C@H]1CC[C@H](NC(=O)c2ccc3ccccc3c2)CC1)[C@H]1CCc2nc(N)sc2C1` here?
The solubility was over 50 mg/mL.

What about the Ki [17] of the same compound?
Its Ki is over 5 µM.

For `CCCN(CC[C@]1(O)CC[C@@H](NC(=O)c2ccc3ccccc3c2)CC1)[C@H]1CCc2nc(N)sc2C1`, which Ratio Ki (Rattus norvegicus [16]) is on record?
The Ratio Ki was 1040.

And the Ki (D(2) dopamine receptor)?
The Ki was 1.63 µM.

What about the Ki (D(3) dopamine receptor) of the same compound?
Its Ki is 0.0016 µM.

What about the Ki [17] of the same compound?
The Ki was 11.6 µM.

And the Ratio Ki (Rattus norvegicus [18])?
The Ratio Ki was 7370.
